# Laboratory results taken from ChEMBL document CHEMBL3616436, “Synthesis, cytotoxicity and antimicrobial activity of thiourea derivatives incorporating 3-(trifluoromethyl)phenyl moiety” (Eur J Med Chem, 2015).
# Activity calls are given as the source filed them. No cut-off for these calls is given here.
# Tests used:
# [1] = Antiviral activity against Bovine viral diarrhea virus 1-NADL ATCC VR-534 infected in MDBK cells assessed as protection against virus-induced cytopathogenicity after 3 to 4 days by MTT assay; assay type: functional, cell-based; conditions: Bovine viral diarrhea virus isolates and strains, ATCC VR-534, MDBK
# Summary of the method: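 Cells seeded in 96-well plates (BHK 5x10^4, MDBK 3x10^4 cells/well), grown overnight to confluence, infected at m.o.i. 0.01 (BHK for Reo-1, MDBK for BVDV); serial compound dilutions in maintenance medium with 0.5% inactivated FBS added after 1 h; viability by MTT after 3–4 days at 37°C; EC50 for 50% protection by linear regression.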
# [2] = Cytotoxicity against BHK cells assessed as cell viability after 48 to 96 hrs by MTT assay; assay type: cell-based, Mesocricetus auratus; conditions: hamster
# [3] = Cytotoxicity against African green monkey Vero 76 cells assessed as cell viability after 48 to 96 hrs by crystal violet staining; assay type: cell-based; conditions: chlorocebus sabaeus
# Coxsackievirus B5 = assay: Antiviral activity against Human coxsackievirus B5 ATCC VR-29 infected in African green monkey Vero 76 cells assessed as reduction of virus-plaque formation after 3 days by crystal violet staining; assay type: functional, organism-based; conditions: Enterovirus B, ATCC VR-29, Vero, 72 h
# Summary of the method: (§1)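 Plaque reduction: Vero-76 at 2x10^5 cells/well grown to confluent monolayers, infected 2 h at 50–100 PFU/well; after removing unadsorbed virus, overlay of D-MEM, 1% inactivated FBS, 0.75% methylcellulose with or without serial compound dilutions; 3 days at 37°C, fixed and stained with crystal violet in 50% ethanol, plaques counted; EC50 by linear regression.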
# Poliovirus 1 = assay: Antiviral activity against Poliovirus type 1 ATCC VR-1562 infected in African green monkey Vero 76 cells assessed as reduction of virus-plaque formation after 2 days by crystal violet staining; assay type: functional, organism-based; conditions: Enterovirus C, ATCC VR-1562, Vero, 48 h
# Human alphaherpesvirus 1 = assay: Antiviral activity against Human herpesvirus 1 KOS ATCC VR-1493 infected in African green monkey Vero 76 cells assessed as reduction of virus-plaque formation after 3 days by crystal violet staining; assay type: functional, organism-based; conditions: Human alphaherpesvirus 1, KOS ATCC VR1493, Vero, 72 h; summary of the method: as §1
# Staphylococcus aureus [4] = assay: Antimicrobial activity against Staphylococcus aureus NCTC 4163 at 400 ug after 18 hrs by disc-diffusion method; assay type: functional; conditions: NCTC 4163, 18 h, read-out: IZ
# Summary of the method: (§2)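 Disc diffusion on Mueller-Hinton II agar per CLSI; 9 mm paper discs loaded with 400 µg compound from DMSO solution, dried, placed on agar; growth inhibition zone diameter read after 18 h at 35°C.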
# Staphylococcus aureus [5] = assay: Antimicrobial activity against Staphylococcus aureus ATCC 25923 at 400 ug after 18 hrs by disc-diffusion method; assay type: functional; conditions: ATCC 25923, 18 h, read-out: IZ; summary of the method: as §2
# Staphylococcus aureus [6] = assay: Antimicrobial activity against Staphylococcus aureus ATCC 29213 at 400 ug after 18 hrs by disc-diffusion method; assay type: functional; conditions: ATCC 29213, 18 h, read-out: IZ; summary of the method: as §2
# [7] = tested on: Staphylococcus epidermidis; assay: Antimicrobial activity against Staphylococcus epidermidis ATCC 12228 at 400 ug after 18 hrs by disc-diffusion method; assay type: functional; conditions: for zone of inhibition at 400 µg/disc: ATCC 12228, 18 h, read-out: IZ; summary of the method: as §2
# Bacillus cereus = assay: Antimicrobial activity against Bacillus cereus ATCC 11778 at 400 ug after 18 hrs by disc-diffusion method; assay type: functional; conditions: ATCC 11778, 18 h, read-out: IZ; summary of the method: as §2
# Enterococcus hirae = assay: Antimicrobial activity against Enterococcus hirae ATCC 10541 at 400 ug after 18 hrs by disc-diffusion method; assay type: functional; conditions: for zone of inhibition at 400 µg/disc: ATCC 10541, 18 h, read-out: IZ; summary of the method: as §2
# Enterococcus faecalis = assay: Antimicrobial activity against Enterococcus faecalis ATCC 29212 at 400 ug after 18 hrs by disc-diffusion method; assay type: functional; conditions: for zone of inhibition at 400 µg/disc: ATCC 29212, 18 h, read-out: IZ; summary of the method: as §2
# Micrococcus luteus = assay: Antimicrobial activity against Micrococcus luteus ATCC 10240 at 400 ug after 18 hrs by disc-diffusion method; assay type: functional; conditions: for zone of inhibition at 400 µg/disc: ATCC 10240, 18 h, read-out: IZ; summary of the method: as §2
# Proteus vulgaris = assay: Antimicrobial activity against Proteus vulgaris NCTC 4635 at 400 ug after 18 hrs by disc-diffusion method; assay type: functional; conditions: for zone of inhibition at 400 µg/disc: NCTC 4635, 18 h, read-out: IZ; summary of the method: as §2
# Staphylococcus aureus [8] = assay: Antimicrobial activity against Staphylococcus aureus ATCC 6538 after 18 hrs by twofold serial microdilution method; assay type: functional; conditions: ATCC 6538, 18 h
# Staphylococcus aureus [9] = assay: Antimicrobial activity against Staphylococcus aureus ATCC 29213 after 18 hrs by twofold serial microdilution method; assay type: functional; conditions: ATCC 29213, 18 h
# Staphylococcus aureus [10] = assay: Antimicrobial activity against hospital methicillin-resistant Staphylococcus aureus 81/05 after 18 hrs by twofold serial microdilution method; assay type: functional; conditions: 81/05, 18 h
# Summary of the method: (§3)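 Twofold serial microdilution in Mueller-Hinton broth. Compound stock was made in DMSO and diluted in sterile water. Tested range was 0.125–512 µg/mL. Final inoculum was 10^5 CFU/mL. Plates were incubated 18 h at 35 °C. MIC is the lowest concentration preventing visible growth.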
# Staphylococcus aureus [11] = assay: Antimicrobial activity against hospital methicillin-resistant Staphylococcus aureus 522/11 after 18 hrs by twofold serial microdilution method; assay type: functional; conditions: 522/11, 18 h; summary of the method: as §3
# Staphylococcus aureus [12] = assay: Antimicrobial activity against hospital methicillin-resistant Staphylococcus aureus 573/11 after 18 hrs by twofold serial microdilution method; assay type: functional; conditions: 573/11, 18 h; summary of the method: as §3
# [13] = tested on: Staphylococcus epidermidis; assay: Antimicrobial activity against hospital methicillin-resistant Staphylococcus epidermidis 24/04 after 18 hrs by twofold serial microdilution method; assay type: functional; conditions: 24/04, 18 h; summary of the method: as §3
# Staphylococcus aureus [14] = assay: Ratio of ciprofloxacin MIC to compound MIC for hospital methicillin-resistant Staphylococcus aureus 53/05 after 18 hrs by twofold serial microdilution method; assay type: functional
# Summary of the method: (§4)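 Ratio of MICs for ciprofloxacin and test agent, each from twofold serial broth microdilution in Mueller-Hinton broth following CLSI guidelines. DMSO stock was diluted in sterile water to 0.125–512 µg/mL, with a final inoculum of 10^5 CFU/mL.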
# Staphylococcus aureus [15] = assay: Ratio of ciprofloxacin MIC to compound MIC for hospital methicillin-resistant Staphylococcus aureus 80/05 after 18 hrs by twofold serial microdilution method; assay type: functional; summary of the method: as §4
# Staphylococcus aureus [16] = assay: Ratio of ciprofloxacin MIC to compound MIC for hospital methicillin-resistant Staphylococcus aureus 573/11 after 18 hrs by twofold serial microdilution method; assay type: functional; summary of the method: as §4
# [17] = tested on: Staphylococcus epidermidis; assay: Ratio of ciprofloxacin MIC to compound MIC for hospital methicillin-resistant Staphylococcus epidermidis 24/04 after 18 hrs by twofold serial microdilution method; assay type: functional
# [18] = tested on: Staphylococcus epidermidis; assay: Ratio of ciprofloxacin MIC to compound MIC for hospital methicillin-resistant Staphylococcus epidermidis 31/04 after 18 hrs by twofold serial microdilution method; assay type: functional; summary of the method: as §4
# [19] = tested on: Staphylococcus epidermidis; assay: Ratio of ciprofloxacin MIC to compound MIC for hospital methicillin-resistant Staphylococcus epidermidis 76/04 after 18 hrs by twofold serial microdilution method; assay type: functional; summary of the method: as §4
# [20] = tested on: Mycobacterium tuberculosis; assay: Antimycobacterial activity against Mycobacterium tuberculosis H37Rv ATCC 25618; assay type: functional
# Summary of the method: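 Classical test-tube successive-dilution method in Youmans' modification of Proskauer and Beck liquid medium with 10% bovine serum. Inoculum came from 14-day cultures. DMSO stock was 10 mg/mL, diluted geometrically in medium. Tubes were incubated at 37 °C. Concentrations tested were 3.1, 6.2, 12.5, 25, 50 and 100 µg/ml. MIC is the minimum concentration inhibiting growth relative to compound-free tubes.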
SMILES,EC50 [1] [µM],EC50 (Coxsackievirus B5) [µM],EC50 (Poliovirus 1) [µM],EC50 (Human alphaherpesvirus 1) [µM],zone of inhibition at 400 µg/disc (Staphylococcus aureus [4]) [mm],zone of inhibition at 400 µg/disc (Staphylococcus aureus [5]) [mm],zone of inhibition at 400 µg/disc (Staphylococcus aureus [6]) [mm],zone of inhibition at 400 µg/disc [7] [mm],zone of inhibition at 400 µg/disc (Bacillus cereus) [mm],zone of inhibition at 400 µg/disc (Micrococcus luteus) [mm],MIC (Staphylococcus aureus [8]) [µg/mL],MIC (Staphylococcus aureus [9]) [µg/mL],MIC (Staphylococcus aureus [10]) [µg/mL],MIC (Staphylococcus aureus [11]) [µg/mL],MIC (Staphylococcus aureus [12]) [µg/mL],MIC [13] [µg/mL],Ratio (Staphylococcus aureus [14]),Ratio (Staphylococcus aureus [15]),Ratio (Staphylococcus aureus [16]),Ratio [17],further results
FC(F)(F)c1cccc(NC(=S)Nc2cccc(Br)c2)c1,> 10,> 14,> 14,> 14,28,28,29,29,24,30,1,1,1,0.5,0.25,4,128,128,128,128,CC50 [2]: 10 µM; CC50 [3]: 14 µM; zone of inhibition at 400 µg/disc (Enterococcus hirae): 13 mm; zone of inhibition at 400 µg/disc (Enterococcus faecalis): 18 mm; zone of inhibition at 400 µg/disc (Proteus vulgaris): 12 mm; Ratio [18]: 128; Ratio [19]: 128; MIC [20]: 100 µg/mL
FC(F)(F)c1cccc(NC(S)=NCc2ccccc2)c1,> 40,> 35,> 35,> 35,18,19,16,17,15,15,8,8,8,16,16,16,128,128,128,128,CC50 [2]: 45 µM; CC50 [3]: 35 µM; inhibition zone (IZ) (Enterococcus hirae): inactive; inhibition zone (IZ) (Enterococcus faecalis): inactive; inhibition zone (IZ) (Proteus vulgaris): inactive; Ratio [18]: 128; Ratio [19]: 128; MIC [20]: 25 µg/mL
FC(F)(F)c1cccc(NC(S)=Nc2ccc(Cl)c(Cl)c2)c1,> 10,> 16,> 16,> 16,15,14,15,13,13,16,0.5,0.5,1,1,1,1,128,128,128,128,zone of inhibition at 400 µg/disc (Enterococcus hirae): 15 mm; zone of inhibition at 400 µg/disc (Enterococcus faecalis): 12 mm; inhibition zone (IZ) (Proteus vulgaris): inactive; Ratio [18]: 128; Ratio [19]: 128; MIC [20]: 50 µg/mL
FC(F)(F)c1cccc(NC(=S)Nc2ccc(Cl)cc2)c1,> 17,> 11,> 11,> 11,12,12,12,–,12,–,8,8,16,16,8,16,128,128,128,128,CC50 [2]: 10 µM; CC50 [3]: 11 µM; inhibition zone (IZ) [7]: inactive; inhibition zone (IZ) (Enterococcus hirae): inactive; inhibition zone (IZ) (Enterococcus faecalis): inactive; inhibition zone (IZ) (Micrococcus luteus): inactive; inhibition zone (IZ) (Proteus vulgaris): inactive; Ratio [18]: 128; Ratio [19]: 128; MIC [20]: > 100 µg/mL
Fc1ccc(NC(=S)Nc2cccc(C(F)(F)F)c2)cc1Cl,> 11,> 20,> 20,> 20,30,27,30,30,25,30,1,1,0.25,0.5,0.5,1,128,128,128,128,CC50 [2]: 10 µM; CC50 [3]: 20 µM; zone of inhibition at 400 µg/disc (Enterococcus hirae): 34 mm; zone of inhibition at 400 µg/disc (Enterococcus faecalis): 20 mm; zone of inhibition at 400 µg/disc (Proteus vulgaris): 14 mm; Ratio [18]: 128; Ratio [19]: 128; MIC [20]: 50 µg/mL
Fc1cccc(NC(=S)Nc2cccc(C(F)(F)F)c2)c1,> 10,> 20,> 20,> 20,20,22,21,19,18,21,4,8,8,8,8,8,128,128,128,128,CC50 [2]: 9.4 µM; CC50 [3]: 20 µM; zone of inhibition at 400 µg/disc (Enterococcus hirae): 25 mm; zone of inhibition at 400 µg/disc (Enterococcus faecalis): 14 mm; inhibition zone (IZ) (Proteus vulgaris): inactive; Ratio [18]: 128; Ratio [19]: 128; MIC [20]: 25 µg/mL
O=C(O)c1cn(C2CC2)c2cc(N3CCNCC3)c(F)cc2c1=O [CIPROFLOXACIN],–,–,–,–,26,26,22,30,30,22,0.25,0.5,8,128,64,64,–,–,–,–,zone of inhibition at 400 µg/disc (Enterococcus hirae): 18 mm; zone of inhibition at 400 µg/disc (Enterococcus faecalis): 15 mm; zone of inhibition at 400 µg/disc (Proteus vulgaris): 36 mm
